≈ marks a conversion by molar mass, not a printed value.
Key:
Pseudomonas aeruginosa [1] = assay: Minimum inhibitory concentration against Pseudomonas aeruginosa IAI, measured in Muller-Hinton (MH) solid media; format: functional
Pseudomonas aeruginosa [2] = assay: Minimum inhibitory concentration against Pseudomonas aeruginosa IAI measured in succinate (SC) solid media; format: functional
Pseudomonas aeruginosa [3] = assay: Minimum inhibitory concentration against Pseudomonas aeruginosa K690, measured in succinate (SC) solid media; format: functional
Pseudomonas aeruginosa [4] = assay: Minimum inhibitory concentration against Pseudomonas aeruginosa ATCC 15692 measured in Muller-Hinton (MH) solid media; format: functional
Pseudomonas aeruginosa [5] = assay: Minimum inhibitory concentration against Pseudomonas aeruginosa ATCC 27853 measured in Muller-Hinton (MH) solid media; format: functional
Pseudomonas aeruginosa [6] = assay: Minimum inhibitory concentration against Pseudomonas aeruginosa ATCC 27853 measured in succinate (SC) solid media; format: functional
Pseudomonas aeruginosa [7] = assay: Minimum inhibitory concentration against Pseudomonas aeruginosa K690, measured in Muller-Hinton (MH) solid media; format: functional
Pseudomonas aeruginosa [8] = assay: Minimum inhibitory concentration against Pseudomonas aeruginosa ATCC 15692 measured in succinate (SC) solid media; format: functional
Pseudomonas aeruginosa [9] = assay: Minimum inhibitory concentration against Pseudomonas aeruginosa IAI measured in succinate (SC) liquid media; format: functional
Pseudomonas aeruginosa [10] = assay: Minimum inhibitory concentration against Pseudomonas aeruginosa ATCC 15692 measured in Muller-Hinton (MH) liquid media; format: functional
Outline: (§1)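 Broth microdilution in Müller-Hinton medium, highest final concentration generally 64 µg/mL, final inoculum 10^6 cells/mL, 18 h at 37 °C. […] Adducts expressed as µg/mL quinolone equivalents.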

Pseudomonas aeruginosa [11] = assay: Minimum inhibitory concentration against Pseudomonas aeruginosa ATCC 15692 measured in succinate (SC) liquid media; format: functional
Pseudomonas aeruginosa [12] = assay: Minimum inhibitory concentration against Pseudomonas aeruginosa ATCC 27853 measured in Muller-Hinton (MH) liquid media; format: functional
Pseudomonas aeruginosa [13] = assay: Minimum inhibitory concentration against Pseudomonas aeruginosa ATCC 27853 measured in succinate (SC) liquid media; format: functional
Pseudomonas aeruginosa [14] = assay: Minimum inhibitory concentration against Pseudomonas aeruginosa IAI, measured in Muller-Hinton (MH) liquid media; format: functional; outline: as §1
[15] = Minimum effective dose required for the inhibition of Escherichia coli gyrase

Row | SMILES | MIC (Pseudomonas aeruginosa [1]) [µg/mL] | MIC (Pseudomonas aeruginosa [2]) [µg/mL] | MIC (Pseudomonas aeruginosa [3]) [µg/mL] | MIC (Pseudomonas aeruginosa [4]) [µg/mL] | MIC (Pseudomonas aeruginosa [5]) [µg/mL] | MIC (Pseudomonas aeruginosa [6]) [µg/mL] | MIC (Pseudomonas aeruginosa [7]) [µg/mL] | MIC (Pseudomonas aeruginosa [8]) [µg/mL] | MED [15] [µg/mL] | MIC (Pseudomonas aeruginosa [9]) [µg/mL] | MIC (Pseudomonas aeruginosa [10]) [µg/mL] | MIC (Pseudomonas aeruginosa [11]) [µg/mL] | MIC (Pseudomonas aeruginosa [12]) [µg/mL] | MIC (Pseudomonas aeruginosa [13]) [µg/mL] | MIC (Pseudomonas aeruginosa [14]) [µg/mL]
1 | C[C@@H](O)[C@@H]1NC(=O)[C@H](CCCN(O)C=O)NC(=O)[C@@H](NC(=O)[C@](C)(CCCN(O)C=O)NC(=O)[C@@H](CO)NC(=O)[C@H](CCCN=C(N)N)NC(=O)[C@@H](CO)NC(=O)[C@@H]2CCNc3c(NC(=O)CCC(=O)NCCNC(=O)CCC(=O)N4CCN(c5cc6nc7c(cc6cc5F)c(=O)c(C(=O)O)cn7C)CC4)cc4cc(O)c(O)cc4[n+]32)CCCCNC(=O)[C@H]([C@@H](C)O)NC1=O | 32 | 8 | 4 | 16 | > 64 | 8 | 64 | 8 |  |  |  |  |  |  | 
2 | C[C@@H](O)[C@@H]1NC(=O)[C@H](CCCN(O)C=O)NC(=O)[C@@H](NC(=O)[C@](C)(CCCN(O)C=O)NC(=O)[C@@H](CO)NC(=O)[C@H](CCCN=C(N)N)NC(=O)[C@@H](CO)NC(=O)[C@@H]2CCNc3c(NC(=O)CCC(=O)NCCNC(=O)CCC(=O)OCOC(=O)N4CCN(c5cc6nc7c(cc6cc5F)c(=O)c(C(=O)O)cn7C)CC4)cc4cc(O)c(O)cc4[n+]32)CCCCNC(=O)[C@H]([C@@H](C)O)NC1=O [BENZONAPHTHYRIDONE BPL ADDUCT] | 16 | 1 | 8 | 8 | 64 | 4 | 32 | 1 |  | 2 | 4 | 2 | 32 | 32 | 8
3 | C[C@H](O)[C@@H]1NC(=O)[C@H](CCCN(O)C=O)NC(=O)[C@@H](NC(=O)[C@](C)(CCCN(O)C=O)NC(=O)[C@@H](CO)NC(=O)[C@H](CCCN=C(N)N)NC(=O)[C@H](CO)NC(=O)[C@@H]2CCNc3c(NC(=O)CCC(=O)NCCNC(=O)CCC(=O)N4CCN(c5cc6nc7c(cc6cc5F)c(=O)c(C(=O)O)cn7C)CC4)cc4cc(O)c(O)cc4[n+]32)CCCCNC(=O)[C@@H]([C@H](C)O)NC1=O |  |  |  |  |  |  |  |  | 25 |  |  |  |  |  | 
4 | CCn1cc(C(=O)O)c(=O)c2cc(F)c(N3CCNCC3)cc21 [NORFLOXACIN] | 1 (≈ 3.13 µM) | 0.03 (≈ 0.0939 µM) | 4 (≈ 12.5 µM) | 0.25 (≈ 0.783 µM) | 2 (≈ 6.26 µM) | 0.25 (≈ 0.783 µM) | 8 (≈ 25.1 µM) | 0.06 (≈ 0.188 µM) |  | 0.25 (≈ 0.783 µM) | 1 (≈ 3.13 µM) | 0.25 (≈ 0.783 µM) | 4 (≈ 12.5 µM) | 2 (≈ 6.26 µM) | 1 (≈ 3.13 µM)
5 | C[C@H](O)[C@@H]1NC(=O)[C@H](CCCN(O)C=O)NC(=O)[C@@H](NC(=O)[C@](C)(CCCN(O)C=O)NC(=O)[C@@H](CO)NC(=O)[C@H](CCCN=C(N)N)NC(=O)[C@@H](CO)NC(=O)[C@@H]2CCNc3c(NC(=O)CCC(=O)NCCNC(=O)CCC(=O)OCOC(=O)N4CCN(c5cc6nc7c(cc6cc5F)c(=O)c(C(=O)O)cn7C)CC4)cc4cc(O)c(O)cc4[n+]32)CCCCNC(=O)[C@@H]([C@H](C)O)NC1=O |  |  |  |  |  |  |  |  | 25 |  |  |  |  |  | 
6 | Cn1cc(C(=O)O)c(=O)c2cc3cc(F)c(N4CCNCC4)cc3nc21 | 16 (≈ 44.9 µM) | 16 (≈ 44.9 µM) | 16 (≈ 44.9 µM) | 8 (≈ 22.4 µM) | 16 (≈ 44.9 µM) | 8 (≈ 22.4 µM) | 32 (≈ 89.8 µM) | 4 (≈ 11.2 µM) | 4 | 32 (≈ 89.8 µM) | 16 (≈ 44.9 µM) | 64 (≈ 180 µM) | 32 (≈ 89.8 µM) | > 64 | 16 (≈ 44.9 µM)

Continued, in another order:

Row | MIC (Pseudomonas aeruginosa [1]) [µg/mL] | MIC (Pseudomonas aeruginosa [2]) [µg/mL] | MIC (Pseudomonas aeruginosa [3]) [µg/mL] | MIC (Pseudomonas aeruginosa [4]) [µg/mL] | MIC (Pseudomonas aeruginosa [5]) [µg/mL] | MIC (Pseudomonas aeruginosa [6]) [µg/mL] | MIC (Pseudomonas aeruginosa [7]) [µg/mL] | MIC (Pseudomonas aeruginosa [8]) [µg/mL] | MED [15] [µg/mL] | SMILES | MIC (Pseudomonas aeruginosa [9]) [µg/mL] | MIC (Pseudomonas aeruginosa [10]) [µg/mL] | MIC (Pseudomonas aeruginosa [11]) [µg/mL] | MIC (Pseudomonas aeruginosa [12]) [µg/mL] | MIC (Pseudomonas aeruginosa [13]) [µg/mL] | MIC (Pseudomonas aeruginosa [14]) [µg/mL]
7 | 4 | 2 | 16 | 2 | 16 | 8 | 16 | 2 |  | CCn1cc(C(=O)O)c(=O)c2cc(F)c(N3CCN(C(=O)OCOC(=O)CCC(=O)NCCNC(=O)CCC(=O)Nc4cc5cc(O)c(O)cc5[n+]5c4NCC[C@H]5C(=O)N[C@H](CO)C(=O)N[C@@H](CCCN=C(N)N)C(=O)N[C@H](CO)C(=O)N[C@@](C)(CCCN(O)C=O)C(=O)N[C@H]4CCCCNC(=O)[C@H]([C@@H](C)O)NC(=O)[C@H]([C@@H](C)O)NC(=O)[C@H](CCCN(O)C=O)NC4=O)CC3)cc21 | 0.5 | 2 | 0.5 | 16 | 8 | 4
8 |  |  |  |  |  |  |  |  | 50 | CCn1cc(C(=O)O)c(=O)c2cc(F)c(N3CCN(C(=O)CCC(=O)NCCNC(=O)CCC(=O)Nc4cc5cc(O)c(O)cc5[n+]5c4NCC[C@H]5C(=O)N[C@@H](CO)C(=O)N[C@@H](CCCN=C(N)N)C(=O)N[C@H](CO)C(=O)N[C@@](C)(CCCN(O)C=O)C(=O)N[C@H]4CCCCNC(=O)[C@@H]([C@H](C)O)NC(=O)[C@H]([C@H](C)O)NC(=O)[C@H](CCCN(O)C=O)NC4=O)CC3)cc21 |  |  |  |  |  | 
9 | 32 | 4 | 8 | 8 | > 64 | 8 | 32 | 2 |  | CCn1cc(C(=O)O)c(=O)c2cc(F)c(N3CCN(C(=O)CCC(=O)NCCNC(=O)CCC(=O)Nc4cc5cc(O)c(O)cc5[n+]5c4NCC[C@H]5C(=O)N[C@H](CO)C(=O)N[C@@H](CCCN=C(N)N)C(=O)N[C@H](CO)C(=O)N[C@@](C)(CCCN(O)C=O)C(=O)N[C@H]4CCCCNC(=O)[C@H]([C@@H](C)O)NC(=O)[C@H]([C@@H](C)O)NC(=O)[C@H](CCCN(O)C=O)NC4=O)CC3)cc21 |  |  |  |  |  | 
10 |  |  |  |  |  |  |  |  | 50 | CCn1cc(C(=O)O)c(=O)c2cc(F)c(N3CCN(C(=O)OCOC(=O)CCC(=O)NCCNC(=O)CCC(=O)Nc4cc5cc(O)c(O)cc5[n+]5c4NCC[C@H]5C(=O)N[C@@H](CO)C(=O)N[C@@H](CCCN=C(N)N)C(=O)N[C@H](CO)C(=O)N[C@@](C)(CCCN(O)C=O)C(=O)N[C@H]4CCCCNC(=O)[C@@H]([C@H](C)O)NC(=O)[C@H]([C@H](C)O)NC(=O)[C@H](CCCN(O)C=O)NC4=O)CC3)cc21 |  |  |  |  |  | 
